Here are results for one compound from ChEMBL document CHEMBL3758101, “Synthesis and biological evaluation of fluorinated 1,5-diarylpyrrole-3-alkoxyethyl ether derivatives as selective COX-2 inhibitors endowed with anti-inflammatory activity” (Eur J Med Chem, 2016).

Calls of active or inactive are those of the source.

Assay [1] has as its system Rattus norvegicus. The experiment in a line: Antiinflammatory activity in Sprague-Dawley rat model of carrageenan-induced paw edema assessed as paw volume at 20 mg/kg, po administered 2 hrs post carrageenan challenge measured after 30 mins by plethysmometry (reference value: 34.1 +/- 2.3 ml). The class given is functional.
Assay [2] relates to HaCaT. As to the kind of experiment: Antiproliferative activity against human HaCaT cells at 1 uM after 24 hrs by BrdU incorporation assay. Type of assay: functional, cell-based. In a few lines: (§1)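 HaCaT human keratinocytes were grown in high-glucose DMEM with 10% FBS and 2 mM L-glutamine at 37 °C and 5% CO2 to 80% confluency. Cells were treated 24 h with compound at 1, 10 or 50 µM (final DMSO ≤0.1%). Proliferation was read by BrdU incorporation as % of DMSO control; three experiments.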
In general terms: Incorporation of labelled thymidine or its analogues reports DNA synthesis.

The subject of assay [3] is Rattus norvegicus. The experiment in a line: Antihyperalgesic effect in Sprague-Dawley rat model of monosodium iodoacetate-induced osteoarthritis assessed as withdrawal threshold at 10 mg/kg, ip administered 14 days post MIA challenge measured after 120 mins by paw pressure test (reference value: 39.2 +/- 4 g). Type of assay: functional. In a few lines:
(§2)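 Male Sprague–Dawley rats (200–250 g). MIA (2 mg/25 µL) was injected into the left tibiotarsal joint on day 0 under 2% isoflurane; controls received 25 µL saline. On day 14 compound or vehicle was given at time 0. Paw pressure threshold (g) was read with an analgesimeter using a blunt conical probe on the dorsal paw at 30, 60, 90 and 120 min. Mean ± s.e.m., 6 rats.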

Assay [4] relates to Rattus norvegicus. The experiment in a line: Antiinflammatory activity in Sprague-Dawley rat model of carrageenan-induced […] at 10 mg/kg, po administered 2 hrs post carrageenan challenge measured after 60 mins by […] (reference value: 35.4 +/- 3.6 ml). The class given is functional. (The carrageenan paw model is a standard test of acute inflammation.)

Assay [5] concerns Rattus norvegicus. The experiment in a line: Antihyperalgesic activity in Sprague-Dawley rat model of carrageenan-induced inflammatory pain assessed as paw pressure threshold at 20 mg/kg, po administered 2 hrs post carrageenan challenge measured after 60 mins by paw pressure test (reference value: 35.4 +/- 3.6 g).
Assay [6] deals with Rattus norvegicus. As to the kind of experiment: Antihyperalgesic effect in Sprague-Dawley rat model of monosodium iodoacetate-induced osteoarthritis assessed as withdrawal threshold at 3 mg/kg, ip administered 14 days post MIA challenge measured after 120 mins by paw pressure test (reference value: 39.2 +/- 4 g). The class given is functional. In short, it runs like this:
as §2

In assay [7] the target is T1, Prostaglandin G/H synthase 1 (Mus musculus, UniProt P22437).
T1 sequence (P22437 whole entry): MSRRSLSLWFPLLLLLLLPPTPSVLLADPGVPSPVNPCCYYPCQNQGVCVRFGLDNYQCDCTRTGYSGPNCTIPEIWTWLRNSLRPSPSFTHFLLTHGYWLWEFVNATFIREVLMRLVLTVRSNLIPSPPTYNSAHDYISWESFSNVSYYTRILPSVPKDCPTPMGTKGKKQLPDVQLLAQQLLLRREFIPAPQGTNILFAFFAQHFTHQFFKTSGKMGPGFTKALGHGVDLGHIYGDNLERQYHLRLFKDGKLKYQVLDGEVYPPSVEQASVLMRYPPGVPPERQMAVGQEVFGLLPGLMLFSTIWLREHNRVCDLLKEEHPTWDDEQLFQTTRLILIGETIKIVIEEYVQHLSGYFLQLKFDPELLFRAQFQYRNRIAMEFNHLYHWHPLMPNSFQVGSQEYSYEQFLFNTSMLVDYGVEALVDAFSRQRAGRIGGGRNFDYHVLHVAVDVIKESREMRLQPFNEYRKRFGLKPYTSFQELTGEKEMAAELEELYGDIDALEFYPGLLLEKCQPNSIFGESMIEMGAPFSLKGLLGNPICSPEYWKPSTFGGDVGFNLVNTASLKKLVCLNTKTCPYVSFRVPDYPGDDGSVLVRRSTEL
The experiment in a line: Inhibition of COX-1 in mouse J774 cells assessed as reduction in PGE2 level using arachidonic acid as substrate preincubated for 15 mins followed by incubation with arachidonic acid for 30 mins by radio immunoassay. Type of assay: cell-based. In short, it runs like this:
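Murine J774 macrophages (2.5 × 10^5 cells/mL) were adhered 2 h at 37 °C and given fresh medium. Cells were pretreated with compound at 100 µM for 15 min, then incubated 30 min at 37 °C with 15 µM arachidonic acid. Supernatant PGE2 was measured by RIA as % inhibition versus control; triplicate wells, three experiments, IC50 from a sigmoidal variable-slope fit.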

Assay [8] concerns Rattus norvegicus. The experiment in a line: Antihyperalgesic effect in Sprague-Dawley rat model of monosodium iodoacetate-induced osteoarthritis assessed as withdrawal threshold at 10 mg/kg, ip administered 14 days post MIA challenge measured after 90 mins by paw pressure test (reference value: 37.8 +/- 3.1 g). The class given is functional. In short, it runs like this:
as §2

For assay [9], the system named is Rattus norvegicus. As to the kind of experiment: Antihyperalgesic activity in Sprague-Dawley rat model of carrageenan-induced inflammatory pain assessed as paw pressure threshold at 3 mg/kg, po administered 2 hrs post carrageenan challenge measured after 60 mins by paw pressure test (reference value: 35.4 +/- 3.6 g).
Assay [10] deals with Mus musculus. As to the kind of experiment: Antinociceptive activity in po dosed CD1 albino mouse model of acetic acid-induced visceral pain assessed as number of writhes pretreated for 30 to 60 mins before acetic acid challenge measured after 5 mins. The class given is functional, organism-based.
Assay [11] relates to Rattus norvegicus. The experiment in a line: Antihyperalgesic effect in Sprague-Dawley rat model of monosodium iodoacetate-induced osteoarthritis assessed as withdrawal threshold at 20 mg/kg, ip administered 14 days post MIA challenge measured after 90 mins by paw pressure test (reference value: 37.8 +/- 3.1 g). Type of assay: functional. In a few lines: as §2
Assay [12] has as its system Mus musculus. As to the kind of experiment: Antinociceptive activity in CD1 albino mouse model of acetic acid-induced visceral pain assessed as number of writhes at 3 mg/kg, po pretreated for 30 mins before acetic acid challenge measured after 5 mins (reference value: 30.5 +/- 1.7). Type of assay: functional.
Assay [13] has as its system Rattus norvegicus. As to the kind of experiment: Antiinflammatory activity in Sprague-Dawley rat model of carrageenan-induced paw edema assessed as volume of paw edema at 10 mg/kg, po administered 2 hrs post carrageenan challenge measured after 60 mins by plethysmometry (reference value: 2.73 +/- 0.07 ml). Type of assay: functional.
For assay [14], the system named is Rattus norvegicus. The experiment in a line: Antiinflammatory activity in Sprague-Dawley rat model of carrageenan-induced paw edema assessed as volume of paw edema at 20 mg/kg, po administered 2 hrs post carrageenan challenge measured after 60 mins by plethysmometry (reference value: 2.73 +/- 0.07 ml). Type of assay: functional.
Assay [15] has as its system Rattus norvegicus. The experiment in a line: Antihyperalgesic effect in Sprague-Dawley rat model of monosodium iodoacetate-induced osteoarthritis assessed as withdrawal threshold at 10 mg/kg, ip administered 14 days post MIA challenge measured after 60 mins by paw pressure test (reference value: 36.1 +/- 3.5 g). The class given is functional. In short, it runs like this:
as §2

Assay [16] relates to Rattus norvegicus. The experiment in a line: Antihyperalgesic effect in Sprague-Dawley rat model of monosodium iodoacetate-induced osteoarthritis assessed as withdrawal threshold at 10 mg/kg, ip administered 14 days post MIA challenge measured after 30 mins by paw pressure test (reference value: 37.8 +/- 3.3 g). Type of assay: functional. In short, it runs like this: as §2

The subject of assay [17] is HaCaT. The experiment in a line: Antiproliferative activity against human HaCaT cells after 24 hrs by BrdU incorporation assay. The class given is functional, cell-based. In short, it runs like this: as §1
Assay [18] concerns HaCaT. The experiment in a line: Antiproliferative activity against human HaCaT cells at 50 uM after 24 hrs by BrdU incorporation assay. The class given is functional, cell-based. In a few lines: as §1
Assay [19] concerns Mus musculus. The experiment in a line: Antinociceptive activity in CD1 albino mouse model of acetic acid-induced visceral pain assessed as number of writhes at 10 mg/kg, po pretreated for 30 mins before acetic acid challenge measured after 5 mins (reference value: 30.5 +/- 1.7). The class given is functional.

What is called IC50 is the midpoint of a concentration-inhibition curve. For `Cc1c(CCOCCCF)cc(-c2ccc(S(C)(=O)=O)cc2)n1-c1ccc(F)cc1`, the Activity with Rattus norvegicus [1] is 53.9 g; in the assay on Rattus norvegicus [3] it was 40.6 g; with Rattus norvegicus [4], 53.5 g; in the assay with Rattus norvegicus [5], 56.3 g; in the assay with Rattus norvegicus [6] it was 39 g; in the assay with Rattus norvegicus [8], 44.3 g. Besides, the Activity is 49.2 g with Rattus norvegicus [9]; “Dose-dependent effect” in the assay with Mus musculus [10]; 43.8 g in the assay on Rattus norvegicus [11]; 21.8 in the assay on Mus musculus [12]; 2.15 mL in the assay on Rattus norvegicus [13]; 2.06 mL in the assay on Rattus norvegicus [14]. Further, the Activity in the assay with Rattus norvegicus [15] is 51.8 g; in the assay on Rattus norvegicus [16], 50.3 g; with HaCaT [17] it was “Dose-dependent effect”; in the assay on Mus musculus [19], 11.4. For the same compound, the outcome in the assay with HaCaT [2] was inactive. The concentration for half-maximal inhibition (IC50) in assay [7] was greater than 100 µM. For the same compound, in the assay on HaCaT [18], the result was Active.
